The nature of assay [1]: Concentration required to inhibit the growth of chang liver cells. Conditions: Homo sapiens. It counts as functional.
For a further assay, the system named is L1210. The experiment in a line: Concentration required to inhibit the growth of L1210 cells. It counts as functional, cell-based. Conditions: Mus musculus.
The test system of assay [2] is Mus musculus. The experiment in a line: Incidence of disease(mouse type II collagen arthritis) was scored as the percentage of animals within each experimental group that exhibited joint or limb inflammation on day 30 at intraperitoneal of dose 15 mg/kg. It counts as functional. In short, it runs like this:
(§1)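 DBA/1 mice were immunized with bovine type II collagen (modified Courtenay method), with a collagen booster on day 21. Compounds were given ip starting 2 days before the first collagen challenge and every 2 days thereafter. Incidence was the percentage of animals per group with joint or limb inflammation, scored on days 23, 30, 37 and 44.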

The test system of assay [3] is Mus musculus. Nature of the assay: Incidence of disease(mouse type II collagen arthritis) was scored as the percentage of animals within each experimental group that exhibited joint or limb inflammation on day 37 at intraperitoneal of dose 10 mg/kg. It counts as functional. The essentials: as §1
In assay [4] the test system is Mus musculus. Nature of the assay: Incidence of disease(mouse type II collagen arthritis) was scored as the percentage of animals within each experimental group that exhibited joint or limb inflammation on day 37 at intraperitoneal of dose 15 mg/kg. It counts as functional. The essentials: as §1
For assay [5], the system named is Mus musculus. Nature of the assay: Incidence of disease(mouse type II collagen arthritis) was scored as the percentage of animals within each experimental group that exhibited joint or limb inflammation on day 23 at intraperitoneal dose of 10 mg/kg. It counts as functional. The essentials:
as §1

In assay [6] the test system is Mus musculus. Nature of the assay: Incidence of disease(mouse type II collagen arthritis) was scored as the percentage of animals within each experimental group that exhibited joint or limb inflammation on day 23 at intraperitoneal dose of 15 mg/kg. It counts as functional. The essentials:
as §1

In assay [7] the test system is Mus musculus. The experiment in a line: Incidence of disease(mouse type II collagen arthritis) was scored as the percentage of animals within each experimental group that exhibited joint or limb inflammation on day 30 at intraperitoneal of dose 10 mg/kg. It counts as functional. In short, it runs like this: as §1
Assay [8] relates to Mus musculus. The experiment in a line: Tested for antiinflammatory activity on mouse type II collagen arthritis as Paw swelling* of all animals in each group on day 23 at intraperitoneal dose of 10 mg/kg. It counts as functional. In short, it runs like this: (§2)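 DBA/1 mice immunized with bovine type II collagen (Courtenay method, modified), antigen booster at day 21. Compounds given ip from 2 days before the first collagen challenge, then every 2 days. Hind paw dimensions (mm) measured for both limbs of all animals, expressed as mean ± SD. Eight mice per dose; untreated controls pooled from four experiments (48 animals).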

Assay [9] deals with Mus musculus. The experiment in a line: Tested for antiinflammatory activity on mouse type II collagen arthritis as Paw swelling* of all animals in each group on day 44 at intraperitoneal dose of 10 mg/kg. It counts as functional. In short, it runs like this:
as §2

The subject of assay [10] is Mus musculus. The experiment in a line: Tested for antiinflammatory activity on mouse type II collagen arthritis as Paw swelling* of all animals in each group on day 44 at intraperitoneal dose of 15 mg/kg. It counts as functional. The essentials: as §2
The subject of assay [11] is Mus musculus. The experiment in a line: Tested for antiinflammatory activity on mouse type II collagen arthritis as Paw swelling* of all animals in each group on day 30 at intraperitoneal dose of 10 mg/kg. It counts as functional. In short, it runs like this: as §2
The test system of assay [12] is Mus musculus. Nature of the assay: Tested for antiinflammatory activity on mouse type II collagen arthritis as Paw swelling* of all animals in each group on day 30 at intraperitoneal dose of 15 mg/kg. It counts as functional. In short, it runs like this: as §2
Assay [13] relates to Mus musculus. The experiment in a line: Tested for antiinflammatory activity on mouse type II collagen arthritis as Paw swelling* of all animals in each group on day 23 at intraperitoneal dose of 15 mg/kg. It counts as functional. In short, it runs like this: as §2
For assay [14], the system named is Mus musculus. The experiment in a line: Incidence of disease(mouse type II collagen arthritis) was scored as the percentage of animals within each experimental group that exhibited joint or limb inflammation on day 44 at intraperitoneal of dose 10 mg/kg. It counts as functional. In short, it runs like this:
as §1

In assay [15] the test system is Mus musculus. The experiment in a line: Incidence of disease(mouse type II collagen arthritis) was scored as the percentage of animals within each experimental group that exhibited joint or limb inflammation on day 44 at intraperitoneal of dose 15 mg/kg. It counts as functional. The essentials:
as §1

Assay [16] deals with Mus musculus. Nature of the assay: Tested for antiinflammatory activity on mouse type II collagen arthritis as Paw swelling* of all animals in each group on day 37 at intraperitoneal dose of 10 mg/kg. It counts as functional. The essentials: as §2
Assay [17] deals with Mus musculus. The experiment in a line: Tested for antiinflammatory activity on mouse type II collagen arthritis as Paw swelling* of all animals in each group on day 37 at intraperitoneal dose of 15 mg/kg. It counts as functional. The essentials: as §2
Assay [18] concerns Mus musculus. The experiment in a line: Incidence of disease(mouse type II collagen arthritis) was scored as the percentage of animals within each experimental group that exhibited joint or limb inflammation on day 37 at intraperitoneal of dose 12 mg/kg (1 animal died). It counts as functional. In short, it runs like this: (§3)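 DBA/1 mice immunised with bovine type II collagen, booster at day 21 (modified Courtenay model). Compound given intraperitoneally from 2 days before the first collagen challenge, then every 2 days. Incidence is the percentage of animals per group showing joint or limb inflammation, scored visually on days 23, 30, 37 and 44.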

The subject of assay [19] is Mus musculus. Nature of the assay: Incidence of disease(mouse type II collagen arthritis) was scored as the percentage of animals within each experimental group that exhibited joint or limb inflammation on day 23 at intraperitoneal dose of 12 mg/kg (1 animal died). It counts as functional. The essentials:
as §3

Assay [20] concerns Mus musculus. The experiment in a line: Incidence of disease(mouse type II collagen arthritis) was scored as the percentage of animals within each experimental group that exhibited joint or limb inflammation on day 30 at intraperitoneal of dose 12 mg/kg (1 animal died). It counts as functional. The essentials:
as §3

Assay [21] concerns Mus musculus. Nature of the assay: Tested for antiinflammatory activity on mouse type II collagen arthritis as Paw swelling* of all animals in each group on day 44 at intraperitoneal dose of 12 mg/kg; d means 3 animals died. It counts as functional, organism-based. The arrangement: dose 12 mg/kg. The essentials: as §2
Assay [22] deals with Mus musculus. Nature of the assay: Tested for antiinflammatory activity on mouse type II collagen arthritis as Paw swelling* of all animals in each group on day 30 at intraperitoneal dose of 12 mg/kg. It counts as functional. In short, it runs like this: as §2
In assay [23] the test system is Mus musculus. Nature of the assay: Tested for antiinflammatory activity on mouse type II collagen arthritis as Paw swelling* of all animals in each group on day 23 at intraperitoneal dose of 12 mg/kg. It counts as functional. The essentials: as §2
Assay [24] deals with Mus musculus. The experiment in a line: Incidence of disease(mouse type II collagen arthritis) was scored as the percentage of animals within each experimental group that exhibited joint or limb inflammation on day 44 at intraperitoneal of dose 12 mg/kg; d means 3 animals died. It counts as functional, organism-based. More on the design: dose 12 mg/kg. Conditions: at 12 mg/kg. The essentials: as §1

Assay [25] relates to Mus musculus. The experiment in a line: Tested for antiinflammatory activity on mouse type II collagen arthritis as Paw swelling* of all animals in each group on day 37 at intraperitoneal dose of 12 mg/kg. It counts as functional. The essentials: as §2

As a reminder, the IC50 is the concentration that inhibits the measured activity by half. A higher IC50 goes with weaker potency. `CCC(Cc1cnc2nc(N)nc(N)c2n1)c1ccc(C(=O)NC(CCC(=O)O)C(=O)O)s1` (stereo unspecified): the IC50 came to 1.6 nM in assay [1] and 3.7 nM in the assay on L1210. The Animals with Mus musculus [2] is given as 0%; in the assay on Mus musculus [3], 25%; in the assay on Mus musculus [4], 12%; in the assay with Mus musculus [5] it was 0%; with Mus musculus [6], 0%; in the assay on Mus musculus [7] it was 0%. Further, the Animals amounted to 38% in the assay with Mus musculus [14] and 12% in the assay with Mus musculus [15]. For the same compound, the Paw swelling stood at 2.13 mm in the assay on Mus musculus [8]; 2.25 mm in the assay on Mus musculus [9]; 2.26 mm in the assay on Mus musculus [10]; 2.15 mm in the assay on Mus musculus [11]; 2.17 mm in the assay with Mus musculus [12]; 2.15 mm in the assay on Mus musculus [13]. In addition, the values for the Paw swelling in the assay on Mus musculus [16] and with Mus musculus [17] were 2.23 mm and 2.21 mm, respectively.

Take `Nc1nc(N)c2nc(CCc3ccc(C(=O)NC(CCC(=O)O)C(=O)O)nc3)cnc2n1` (stereo unspecified): the Animals is listed as 0% in the assay with Mus musculus [18], 0% in the assay on Mus musculus [19], 0% with Mus musculus [20] and “Three animals died” in the assay on Mus musculus [24]. In addition, the Paw swelling entry in the assay on Mus musculus [21] was “Three animals died”; in the assay with Mus musculus [22], 2.11 mm; with Mus musculus [23], 2.14 mm; with Mus musculus [25], 2.07 mm.

The record behind these values is ChEMBL document CHEMBL1129929, “Analogues of methotrexate in rheumatoid arthritis. 1. Effects of 10-deazaaminopterin analogues on type II collagen-induced arthritis in mice” (J Med Chem, 1997).
